Calls of active or inactive are those of the source. No cut-off for these calls is given here.
Assays:
Trypanosoma cruzi [1] = test: (§1) Antitrypanosomal activity against Trypanosoma cruzi Y trypomastigote infected in monkey LLC-MK2 cells assessed as inhibition of cell invasion by trypanosoma by measuring infected fibroblast at 250 uM pretreated with cells for 30 mins followed by trypomastigote infection measured after 18 hrs by panoptic dye-based optical microscopic analysis (reference value: 63%); type: functional; set-up: scale not given: the % may be the effect or the level left
Summary of the method: (§2)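 LLCMK2 cells adhered on coverslips, exposed to compound at 250 µM for 30 min, then infected with Y-strain trypomastigotes (1 x 10^5; 5 parasites per cell). Incubated 18 h at 37 °C, 5% CO2, then fixed, stained with panoptic dye and read by optical microscopy. Scored as % infected cells, mean amastigotes per cell, and infection index (% infected × mean parasites per cell). Triplicate.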

Trypanosoma cruzi [2] = test: as §1, with “mean number of amastigote parasites per cells” for “infected fibroblast”, “analysis” for “analysis (reference value: 63%)”; type: functional, organism-based; summary of the method: as §2
[3] = biological target: T1, Trans-sialidase (Trypanosoma cruzi) (UniProt Q26964); test: Inhibition of recombinant His-tagged Trypanosoma cruzi trans-sialidase N-terminal catalytic domain at 1 mM preincubated for 10 mins followed by MuNANA addition measured over 5 mins by fluorimetric assay relative to control
T1 sequence (whole entry): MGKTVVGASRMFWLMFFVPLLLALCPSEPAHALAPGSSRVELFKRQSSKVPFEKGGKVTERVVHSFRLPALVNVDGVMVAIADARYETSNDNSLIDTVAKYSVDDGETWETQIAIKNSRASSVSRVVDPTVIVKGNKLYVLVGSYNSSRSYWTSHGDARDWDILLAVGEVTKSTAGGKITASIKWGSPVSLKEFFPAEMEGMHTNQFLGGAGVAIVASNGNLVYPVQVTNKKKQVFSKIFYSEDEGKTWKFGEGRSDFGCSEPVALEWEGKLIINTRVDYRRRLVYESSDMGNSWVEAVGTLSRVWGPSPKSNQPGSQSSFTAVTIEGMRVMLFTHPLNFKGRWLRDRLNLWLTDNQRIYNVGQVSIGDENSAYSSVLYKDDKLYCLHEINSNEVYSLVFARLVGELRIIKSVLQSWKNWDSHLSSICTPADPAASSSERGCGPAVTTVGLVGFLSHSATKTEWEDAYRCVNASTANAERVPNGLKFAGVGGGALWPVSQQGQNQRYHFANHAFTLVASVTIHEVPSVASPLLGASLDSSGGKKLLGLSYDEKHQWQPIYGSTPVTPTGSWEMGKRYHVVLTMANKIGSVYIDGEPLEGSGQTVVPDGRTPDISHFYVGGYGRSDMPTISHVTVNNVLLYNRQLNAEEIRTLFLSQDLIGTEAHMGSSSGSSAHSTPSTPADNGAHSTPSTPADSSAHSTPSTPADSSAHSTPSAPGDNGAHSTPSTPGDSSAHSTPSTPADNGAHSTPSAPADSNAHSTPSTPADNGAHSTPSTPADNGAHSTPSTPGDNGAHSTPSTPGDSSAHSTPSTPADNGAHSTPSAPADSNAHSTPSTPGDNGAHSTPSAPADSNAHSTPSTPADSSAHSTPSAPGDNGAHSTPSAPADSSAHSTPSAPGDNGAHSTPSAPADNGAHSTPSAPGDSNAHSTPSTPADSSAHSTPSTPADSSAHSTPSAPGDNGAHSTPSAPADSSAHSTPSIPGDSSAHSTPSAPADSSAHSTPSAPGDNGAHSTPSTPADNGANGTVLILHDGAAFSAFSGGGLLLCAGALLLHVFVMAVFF
Summary of the method: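 Recombinant His-tagged 70 kDa trans-sialidase, truncated to the catalytic N-terminal domain, in phosphate buffer pH 7. Preincubated with inhibitor at 1.0 mM final for 10 min at 26 °C. MuNANA added to 0.1 mM and released fluorescence followed over 5 min (ex 360/em 460 nm). Triplicate. %I = 100 × [1 − Vi/V0].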

Trypanosoma cruzi [4] = test: as §1, with “LLCMK2” for “LLC-MK2”, “infection index” for “infected fibroblast”, “68)” for “63%)”; type: functional; summary of the method: as §2
Trypanosoma cruzi [5] = test: Trypanocidal activity against Trypanosoma cruzi Y trypomastigote assessed as effect on parasite viability at 31.25 to 250 uM after 48 hrs by resazurin-based assay; type: functional, organism-based
Summary of the method: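 Culture-derived Y-strain trypomastigotes, 1 x 10^6 per well, in RPMI 1640 with 10% FBS containing compound (250 to 31,25 µM). Held 48 h at 37 °C, 5% CO2. Resazurin added for 6 h, then read at 570 and 600 nm. Viability from OD570 minus OD600, relative to untreated parasites.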

LLC-MK2 = test: Cytotoxicity against monkey LLC-MK2 cells assessed as reduction in cell viability after 48 hrs by MTT assay; type: cell-based, Macaca mulatta; conditions: rhesus monkey, llc-mk2, 48 h
Summary of the method: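 LLCMK2 cells, 1 x 10^4 per well, adhered overnight in RPMI 1640 with 10% FBS. Exposed to 500 to 67,5 µM compound in triplicate for 48 h at 37 °C, 5% CO2. MTT added for 4 h, formazan dissolved in DMSO, absorbance at 570 nm.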

Galectin-3 = Galectin-3 (Homo sapiens, UniProt P17931); test: Binding affinity to recombinant human galectin-3 expressed in Escherichia coli BL21 after 3 hrs
Galectin-3, sequence (P17931 whole entry): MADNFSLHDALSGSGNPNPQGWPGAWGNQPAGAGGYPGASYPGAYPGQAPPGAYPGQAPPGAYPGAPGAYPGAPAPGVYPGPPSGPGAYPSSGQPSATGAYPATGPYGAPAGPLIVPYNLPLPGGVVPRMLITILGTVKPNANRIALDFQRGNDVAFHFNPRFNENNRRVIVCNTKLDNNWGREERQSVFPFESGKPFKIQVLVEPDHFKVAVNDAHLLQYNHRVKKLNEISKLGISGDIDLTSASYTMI
Summary of the method: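 Human galectin-3 expressed in E. coli BL21, purified on lactosyl-Sepharose, immobilized at 150 µg/mL (20 mM sodium acetate, pH 4.0, 16 h, 4 °C) on NHS-activated label-free biosensor. Compound dissolved in DMSO, diluted into PBS pH 7.4 with 1% or 2% DMSO, 0.09–400 µM, triplicate. Wavelength shift (pm) read over 3 h at 25 °C, blank-subtracted. EC50 from one-site binding fit.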

Trans-sialidase = biological target: T2, Trans-sialidase (Trypanosoma cruzi, UniProt Q26964); test: Inhibition of Trypanosoma cruzi trans-sialidase using Trifluoromethylumbelliferyl alpha-sialoside as substrate by UV/visible spectrophotometer
T2 sequence (Q26964 whole entry): T1 sequence (whole entry)

SMILES	inhibition [3]	Activity (Galectin-3)	EC50 (Galectin-3)	IC50 (Trans-sialidase)	Activity (Trypanosoma cruzi [1])	Activity (Trypanosoma cruzi [2])	Activity_index (Trypanosoma cruzi [4])	Activity (Trypanosoma cruzi [5])	Activity (LLC-MK2)
CO[C@@H]1O[C@H](CO)[C@H](O)[C@H](OCc2cn(-c3ccc(S(=O)(=O)NC(C)=O)cc3)nn2)[C@H]1O	88%	Dose-dependent effect	205 µM	–	47 - 54%	Active	28 - 44	inactive	Non-Toxic
Cc1ccc(S(=O)(=O)N2c3ccccc3C(=O)/C(=C/c3ccc(O)c(O)c3)C2c2ccc(O)c(O)c2)cc1 (stereo not drawn)	–	–	–	0.6 µM	–	–	–	–	–
CO[C@@H]1O[C@H](CO)[C@H](O)[C@H](OCc2cn(-c3ccc(S(N)(=O)=O)cc3)nn2)[C@H]1O	4.5 to 16%	Dose-dependent effect	40.7 µM	–	47 - 54%	Active	28 - 44	inactive	Non-Toxic

Now from value to compound, other results behind:

inhibition [3]	Activity (Galectin-3)	EC50 (Galectin-3)	IC50 (Trans-sialidase)	SMILES	Activity (Trypanosoma cruzi [1])	Activity (Trypanosoma cruzi [2])	Activity_index (Trypanosoma cruzi [4])	Activity (Trypanosoma cruzi [5])	Activity (LLC-MK2)
4.5 to 16%	–	–	–	CO[C@@H]1O[C@H](CO)[C@H](O)[C@H](OCc2cn(-c3ccc(S(=O)(=O)Nc4ccccn4)cc3)nn2)[C@H]1O	47 - 54%	Active	28 - 44	inactive	Non-Toxic
4.5 to 16%	Dose-dependent effect	67.7 µM	–	CO[C@@H]1O[C@H](CO)[C@H](O)[C@H](OCc2cn(-c3ccc(S(=O)(=O)Nc4nc(C)cc(C)n4)cc3)nn2)[C@H]1O	47 - 54%	Active	28 - 44	inactive	Non-Toxic
4.5 to 16%	–	–	–	CO[C@@H]1O[C@H](CO)[C@H](O)[C@H](OCc2cn(-c3ccc(S(=O)(=O)Nc4nccc(C)n4)cc3)nn2)[C@H]1O	47 - 54%	Active	28 - 44	inactive	Non-Toxic
4.5 to 16%	Dose-dependent effect	18.3 µM	–	COc1cc(NS(=O)(=O)c2ccc(-n3cc(CO[C@H]4[C@@H](O)[C@@H](CO)O[C@@H](OC)[C@@H]4O)nn3)cc2)nc(OC)n1	38%	Active	20	inactive	Non-Toxic
4.5 to 16%	Dose-dependent effect	17.2 µM	–	CO[C@@H]1O[C@H](CO)[C@H](O)[C@H](OCc2cn(-c3ccc(S(=O)(=O)Nc4cc(C)on4)cc3)nn2)[C@H]1O	41%	Active	20	inactive	Non-Toxic

From ChEMBL document CHEMBL4177604, “Binding of triazole-linked galactosyl arylsulfonamides to galectin-3 affects Trypanosoma cruzi cell invasion” (Bioorg Med Chem, 2017)
